Test results reported in ChEMBL document CHEMBL1133666, “Esterase-sensitive nitric oxide donors of the diazeniumdiolate family: in vitro antileukemic activity” (J Med Chem, 2000).

Assays:
HL-60 [1] = assay: Inhibitory activity towards HL-60 cells at 72 hours; type: functional, cell-based; details: Homo sapiens, HL-60, 72 h
Method in brief: (§1)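 Leukemia cells seeded at 150 000 cells/mL in RPMI-1640 with 10% FBS, 37 °C, 5% CO₂, 1 mL per well. NO donors added at culture initiation. Cells harvested at 72 h and washed twice in PBS. Viable cells counted by Trypan blue exclusion. IC50 calculated from the concentration–growth curve. Means ± SEM of at least three separate experiments.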

HL-60 [2] = assay: Within 24 hr at initial concentrations of 50 uM, apoptosis induction was evaluated in HL-60 cells; type: functional
Method in brief: (§2)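 Cells grown at 150 000 cells/mL in RPMI-1640 with 10% FBS, 37 °C, 5% CO₂, with compound added at culture start and read at 24 h. Cells washed in PBS and lysed in 0.2% NP40/5% BSA in PBS with propidium iodide and RNase A. Flow cytometry scored the low-DNA-content (apoptotic) fraction as percent of cells. Means ± SEM of ≥3 experiments.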

U-937 [3] = assay: Within 24 hr at initial concentrations of 50 uM, apoptosis induction was evaluated in U937 cells; type: functional; method in brief: as §2
U-937 [4] = assay: Inhibitory activity towards U937 cells at 72 hours; type: functional, cell-based; details: Homo sapiens, U-937, 72 h; method in brief: as §1
U-937 [5] = assay: Inhibitory activity towards U937 cells at concentration of 100 uM; type: functional; details: Homo sapiens; method in brief: as §1
HL-60 [6] = assay: Inhibitory activity towards HL-60 cells at concentration of 100 uM; type: functional; details: Homo sapiens; method in brief: as §1

| SMILES | IC50 (HL-60 [1]) | Apoptosis induction (HL-60 [2]) | Apoptosis induction (U-937 [3]) | IC50 (U-937 [4]) | inhibition at 100 µM (U-937 [5]) | inhibition at 100 µM (HL-60 [6]) |
| --- | --- | --- | --- | --- | --- | --- |
| [O-]/[N+](=N\O)N1CCCC1 | > 600 µM |  |  |  |  |  |
| CCN(CC)/[N+]([O-])=N/O | > 600 µM |  |  |  |  |  |
| CC(=O)OCO/N=[N+](\[O-])N1CCCC1 | 6.4 µM | 57% | 40% | 53 µM |  |  |
| CCN(CC)/[N+]([O-])=N/OCOC(C)=O | 8.3 µM | 50% | 35% | 53 µM |  |  |
| CCN(CC)/[N+]([O-])=N/OCCSC(C)=O |  |  |  |  | 48% | 90% |
